Measured values reported in ChEMBL document CHEMBL4680373, “Evaluation of 5-(Trifluoromethyl)-1,2,4-oxadiazole-Based Class IIa HDAC Inhibitors for Huntington's Disease” (ACS Med Chem Lett, 2021).

Tests used:
Homo sapiens = species: Homo sapiens; experiment: Inhibition of sodium channel (unknown origin) at 10 uM
Procedure, shortened: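 Broad selectivity panel of binding, cellular, functional and enzymatic assays run by a contract lab. Each test was done at a single 10 μM concentration and reported as percent inhibition.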

[1] = Toxicity in CBAxC57BL/6J mouse assessed as effect on stereotypy at 10 to 100 mg/kg, po bid for 14.5 days; format: organism-based; conditions: in vivo, 348 h, dose 10-100 mg/kg, time 14.5 day
Procedure, shortened: (§1)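 R6/2 HD mice and wild-type littermates, male and female, were dosed orally b.i.d. at 10, 30 or 100 mg/kg or with vehicle for 14.5 days. Vehicle was 10% (w/v) hydroxypropyl-β-cyclodextrin in 50 mM citrate buffer. Body weight, body temperature, passive observations and active manipulation scores were recorded. Blood and brain were collected 2 h after the final dose.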

Histone deacetylase 4 = Histone deacetylase 4 (Homo sapiens, UniProt P56524); experiment: Inhibition of Class 2A HDAC4 in human Jurkat E6.1 cells using Boc-Lys-(TFA)-AMC as substrate by fluorogenic assay; format: cell-based
Procedure, shortened: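 Whole-cell assay in Jurkat E6.1 cells with artificial fluorogenic substrates: Boc-Lys-(TFA)-AMC for class IIa/HDAC8 activity, which in this line is mostly HDAC4, and Boc-Lys-(Ac)-AMC for class I/IIb activity. IC50 given as the geometric mean of three experiments.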

[2] = biological target: Histone deacetylase 3/Nuclear receptor corepressor 1 (HDAC3/NCoR1) (Homo sapiens); experiment: Inhibition of HDAC3/NCOR1 (unknown origin) using Boc-Lys(Ac) as substrate by fluorogenic assay
[3] = Toxicity in CBAxC57BL/6J mouse assessed as effect on tail tremor at 10 to 100 mg/kg, po bid for 14.5 days; format: organism-based; conditions: in vivo, 348 h, dose 10-100 mg/kg, time 14.5 day; procedure, shortened: as §1
Histone deacetylase 5 = Histone deacetylase 5 (Homo sapiens, UniProt Q9UQL6); experiment: Inhibition of HDAC5 (unknown origin) using Boc Lys(TFA) as substrate by fluorogenic assay
Procedure, shortened: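 Biochemical HDAC isoform assay with the artificial fluorogenic substrate Boc-Lys-(TFA)-AMC, which is specific to class IIa enzymes and HDAC8. IC50 taken as the geometric mean of three experiments.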

Cytochrome P450 3A4 = Cytochrome P450 3A4 (Homo sapiens, UniProt P08684); experiment: Inhibition of CYP3A4 in human liver microsomes using midazolam as substrate incubated for 15 mins by LC-MS/MS analysis; format: ADME
[4] = In vivo inhibition of Class 1/2B HDAC in C57BL/6J mouse brain assessed as increase in global pan-acetylation at 10 mg/kg, po administered via gavage measured after 2 hrs by dot blot technique; format: organism-based
Procedure, shortened: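 Mice received single oral gavage doses of 10, 30 or 100 mg/kg, and brains were sampled from 0.25 to 12 h. Brain compound levels were measured by LC-MS/MS. Dot blots read H4K12 acetylation normalized to histone H4, or pan-acetyl-lysine normalized to tubulin.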

[5] = Tmax in C57BL/6J mouse brain at 11.5 mg/kg, po administered via gavage by LC-MS/MS analysis; format: ADME, organism-based
Cytochrome P450 2C9 = Cytochrome P450 2C9 (Homo sapiens, UniProt P11712); experiment: Inhibition of CYP2C9 in human liver microsomes using diclofenac as substrate incubated for 15 mins by LC-MS/MS analysis; format: ADME
[6] = biological target: Muscarinic acetylcholine receptor M1 (Homo sapiens, UniProt P11229); experiment: Displacement of [3H]pirenzapine from human recombinant M1 receptor incubated for 1 hr by radiometric scintillation counting analysis
[7] = Toxicity in CBAxC57BL/6J mouse assessed as effect on straub tail at 10 to 100 mg/kg, po bid for 14.5 days; format: organism-based; conditions: in vivo, 348 h, dose 10-100 mg/kg, time 14.5 day; procedure, shortened: as §1
[8] = biological target: Muscarinic acetylcholine receptor M2 (Homo sapiens, UniProt P08172); experiment: Displacement of [3H]AF-DX384 from human recombinant M2 receptor incubated for 1 hr by radiometric scintillation counting analysis
[9] = Inhibition of Class 2b HDAC in human HEK293 cells using alpha-tubulin as substrate by fluorogenic assay; format: cell-based

Muscarinic acetylcholine receptor M2, sequence (P08172 whole entry): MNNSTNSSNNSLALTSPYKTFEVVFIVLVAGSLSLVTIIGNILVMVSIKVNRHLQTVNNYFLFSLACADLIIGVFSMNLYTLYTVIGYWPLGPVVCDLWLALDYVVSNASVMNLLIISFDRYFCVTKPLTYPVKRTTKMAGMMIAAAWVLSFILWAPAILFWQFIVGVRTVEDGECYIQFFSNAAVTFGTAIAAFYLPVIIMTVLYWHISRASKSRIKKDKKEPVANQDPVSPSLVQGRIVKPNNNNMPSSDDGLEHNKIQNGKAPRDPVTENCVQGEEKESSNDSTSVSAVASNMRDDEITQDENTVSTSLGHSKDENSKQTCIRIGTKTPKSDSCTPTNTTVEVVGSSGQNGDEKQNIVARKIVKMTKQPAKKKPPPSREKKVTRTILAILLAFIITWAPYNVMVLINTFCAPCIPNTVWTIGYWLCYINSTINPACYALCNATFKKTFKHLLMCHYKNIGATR
Histone deacetylase 5, sequence (Q9UQL6 whole entry, canonical isoform): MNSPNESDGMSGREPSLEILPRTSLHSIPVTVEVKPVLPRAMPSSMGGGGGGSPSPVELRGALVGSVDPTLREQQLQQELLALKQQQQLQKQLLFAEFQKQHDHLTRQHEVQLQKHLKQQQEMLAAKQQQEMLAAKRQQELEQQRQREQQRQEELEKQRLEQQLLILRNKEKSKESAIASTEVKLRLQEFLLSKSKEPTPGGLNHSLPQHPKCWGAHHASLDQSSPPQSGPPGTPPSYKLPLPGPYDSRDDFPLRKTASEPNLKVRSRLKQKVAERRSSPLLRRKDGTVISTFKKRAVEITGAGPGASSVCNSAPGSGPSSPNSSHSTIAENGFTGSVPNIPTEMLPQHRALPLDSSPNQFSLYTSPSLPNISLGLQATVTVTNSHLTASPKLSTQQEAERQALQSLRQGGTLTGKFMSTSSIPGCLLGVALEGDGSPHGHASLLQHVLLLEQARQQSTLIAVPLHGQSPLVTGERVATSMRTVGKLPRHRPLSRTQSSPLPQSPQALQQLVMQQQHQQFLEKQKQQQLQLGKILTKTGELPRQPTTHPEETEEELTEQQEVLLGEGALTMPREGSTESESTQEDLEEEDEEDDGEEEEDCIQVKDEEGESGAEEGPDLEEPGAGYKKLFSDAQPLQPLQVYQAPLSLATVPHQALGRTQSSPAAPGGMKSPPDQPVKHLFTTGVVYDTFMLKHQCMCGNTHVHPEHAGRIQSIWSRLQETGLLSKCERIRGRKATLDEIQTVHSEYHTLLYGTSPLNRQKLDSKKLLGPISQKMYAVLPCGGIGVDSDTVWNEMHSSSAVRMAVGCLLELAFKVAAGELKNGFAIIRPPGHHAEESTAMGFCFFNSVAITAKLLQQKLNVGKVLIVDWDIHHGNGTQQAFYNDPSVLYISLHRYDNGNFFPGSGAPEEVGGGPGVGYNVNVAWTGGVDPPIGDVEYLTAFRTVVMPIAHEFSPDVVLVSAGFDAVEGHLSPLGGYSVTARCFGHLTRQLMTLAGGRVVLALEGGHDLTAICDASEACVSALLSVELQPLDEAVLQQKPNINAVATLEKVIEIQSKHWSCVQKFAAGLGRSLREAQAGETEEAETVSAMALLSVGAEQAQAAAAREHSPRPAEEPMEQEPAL
Histone deacetylase 4, sequence (P56524 whole entry): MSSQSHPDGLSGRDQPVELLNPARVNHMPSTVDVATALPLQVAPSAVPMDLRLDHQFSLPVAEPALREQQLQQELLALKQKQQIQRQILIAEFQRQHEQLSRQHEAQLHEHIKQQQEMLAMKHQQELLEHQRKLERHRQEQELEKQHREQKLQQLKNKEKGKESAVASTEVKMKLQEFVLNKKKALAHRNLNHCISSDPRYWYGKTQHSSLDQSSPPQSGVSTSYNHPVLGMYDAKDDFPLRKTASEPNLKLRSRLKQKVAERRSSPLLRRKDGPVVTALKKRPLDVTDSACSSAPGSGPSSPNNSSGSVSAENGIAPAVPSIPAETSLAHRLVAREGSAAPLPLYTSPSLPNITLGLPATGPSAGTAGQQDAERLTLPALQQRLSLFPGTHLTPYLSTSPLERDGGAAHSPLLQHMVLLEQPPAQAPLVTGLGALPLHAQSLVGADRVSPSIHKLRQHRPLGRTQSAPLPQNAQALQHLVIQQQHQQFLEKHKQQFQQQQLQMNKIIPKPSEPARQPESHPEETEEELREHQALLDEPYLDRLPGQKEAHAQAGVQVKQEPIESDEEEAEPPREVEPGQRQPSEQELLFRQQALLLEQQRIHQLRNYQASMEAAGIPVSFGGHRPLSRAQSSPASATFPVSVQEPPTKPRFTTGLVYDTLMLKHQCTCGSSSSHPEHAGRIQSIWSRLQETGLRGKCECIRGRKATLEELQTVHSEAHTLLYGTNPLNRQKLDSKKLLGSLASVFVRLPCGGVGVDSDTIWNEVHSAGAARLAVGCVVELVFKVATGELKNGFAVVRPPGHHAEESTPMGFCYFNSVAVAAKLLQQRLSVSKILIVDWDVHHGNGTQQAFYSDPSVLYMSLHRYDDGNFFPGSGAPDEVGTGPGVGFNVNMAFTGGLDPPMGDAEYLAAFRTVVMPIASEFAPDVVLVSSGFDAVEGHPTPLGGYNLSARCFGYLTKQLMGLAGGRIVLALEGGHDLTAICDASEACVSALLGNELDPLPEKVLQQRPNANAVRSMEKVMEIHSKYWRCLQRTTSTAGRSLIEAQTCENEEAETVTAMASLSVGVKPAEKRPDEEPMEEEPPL
Muscarinic acetylcholine receptor M1, sequence (P11229 whole entry): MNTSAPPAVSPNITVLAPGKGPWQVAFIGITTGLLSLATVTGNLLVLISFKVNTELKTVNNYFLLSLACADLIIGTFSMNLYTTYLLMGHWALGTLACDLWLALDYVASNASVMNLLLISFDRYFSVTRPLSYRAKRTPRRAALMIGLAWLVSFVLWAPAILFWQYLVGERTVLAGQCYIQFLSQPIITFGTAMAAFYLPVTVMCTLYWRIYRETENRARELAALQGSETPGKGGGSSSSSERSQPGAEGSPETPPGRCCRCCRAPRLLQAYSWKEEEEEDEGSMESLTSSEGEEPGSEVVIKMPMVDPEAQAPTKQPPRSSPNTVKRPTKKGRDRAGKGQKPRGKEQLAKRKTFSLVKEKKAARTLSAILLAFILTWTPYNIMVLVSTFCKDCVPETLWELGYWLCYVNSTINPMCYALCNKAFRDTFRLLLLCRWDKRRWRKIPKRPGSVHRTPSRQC
Cytochrome P450 2C9, sequence (P11712 whole entry): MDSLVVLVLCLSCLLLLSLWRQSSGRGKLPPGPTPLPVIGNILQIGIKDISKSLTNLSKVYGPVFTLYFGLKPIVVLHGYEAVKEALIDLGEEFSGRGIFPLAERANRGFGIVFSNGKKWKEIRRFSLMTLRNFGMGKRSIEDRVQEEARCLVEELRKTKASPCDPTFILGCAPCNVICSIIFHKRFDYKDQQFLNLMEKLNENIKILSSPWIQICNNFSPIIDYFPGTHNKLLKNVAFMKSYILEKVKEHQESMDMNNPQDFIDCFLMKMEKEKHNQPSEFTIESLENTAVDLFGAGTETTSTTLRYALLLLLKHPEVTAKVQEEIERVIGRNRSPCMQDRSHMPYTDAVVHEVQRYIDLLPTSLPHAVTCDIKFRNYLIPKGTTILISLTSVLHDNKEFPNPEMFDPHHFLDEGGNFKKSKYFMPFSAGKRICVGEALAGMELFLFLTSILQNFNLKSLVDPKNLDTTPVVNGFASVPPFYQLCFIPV
Cytochrome P450 3A4, sequence (P08684 whole entry): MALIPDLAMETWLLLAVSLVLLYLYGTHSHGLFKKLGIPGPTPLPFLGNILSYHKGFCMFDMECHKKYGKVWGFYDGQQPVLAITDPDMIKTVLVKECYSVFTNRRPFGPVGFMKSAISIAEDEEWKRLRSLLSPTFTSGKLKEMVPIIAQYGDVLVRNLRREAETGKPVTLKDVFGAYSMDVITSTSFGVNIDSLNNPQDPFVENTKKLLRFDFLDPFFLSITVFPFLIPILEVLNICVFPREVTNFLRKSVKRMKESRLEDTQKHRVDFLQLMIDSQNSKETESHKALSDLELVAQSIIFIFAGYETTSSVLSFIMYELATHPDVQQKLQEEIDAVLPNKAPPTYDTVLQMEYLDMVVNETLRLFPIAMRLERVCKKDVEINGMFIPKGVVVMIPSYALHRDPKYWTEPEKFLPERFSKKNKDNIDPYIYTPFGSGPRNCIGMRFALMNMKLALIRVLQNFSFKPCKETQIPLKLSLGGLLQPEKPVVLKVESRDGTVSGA

inhibition (Homo sapiens): > 50% | IC50 (Histone deacetylase 4): 0.04 µM | IC50 [2]: 10 µM | IC50 (Histone deacetylase 5): 0.02 µM | IC50 (Cytochrome P450 3A4): > 50 µM | Tmax [5]: 30 min | IC50 (Cytochrome P450 2C9): > 50 µM | Kd [6]: > 5 µM | Kd [8]: > 5 µM | IC50 [9]: > 29 µM
Compound: C[C@H](CN1CCC[C@@H]1C)NC(=O)c1ccc(-c2noc(C(F)(F)F)n2)cc1
Activity [1]: Non-Toxic | Activity [3]: Non-Toxic | Activity [4]: Toxic | Activity [7]: Non-Toxic
